KA, HR and KB data for three compounds are collected here from ChEMBL document CHEMBL1121448, “Adrenergic receptor agonists. Benzofuranylethanolamines” (1980).

The target in assay [1] is Beta-1 adrenergic receptor (Homo sapiens) (UniProt P08588). In words: Tested for agonistic effect on heart rate against beta-1 adrenergic receptor in cat. As to conditions: Felis catus, target entry is the homologue from another species. The class given is functional, tissue-based. Put shortly: (§1)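 Reserpinized, bilaterally vagotomized cats, pentobarbital-anesthetized (30 mg/kg ip, then 0.1 (mg/min)/kg infusion), artificially ventilated. Heart rate was recorded by cardiotachograph from carotid pressure. Hind-leg vascular resistance was read as perfusion pressure under constant-flow autoperfusion. Test compound was infused iv into the femoral vein for 10 min at 1.0 mL/min, in five stepwise raised concentrations.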

For assay [2], the species on record is Felis catus. In words: Intrinsic activity as percentage of heart rate (HR max) in cat was determined. In kind it is functional. Summed up: as §1
Assay [3] has as its target Beta-1 adrenergic receptor (Homo sapiens) (UniProt P08588). In words: Tested for antagonistic effect on heart rate against beta-1 adrenergic receptor in cat. As to conditions: Felis catus, target entry is the homologue from another species. The class given is functional, tissue-based. Summed up: as §1
For assay [4], the target named is Beta-2 adrenergic receptor (Homo sapiens) (UniProt P07550). As to the kind of experiment: Tested for agonistic effect on peripheral vascular resistance (PR) against beta 2 adrenergic receptor in cat. In kind it is functional. As to conditions: Felis catus; target entry is the homologue from another species. Put shortly:
as §1

The target is the same in assay [5]. As to the kind of experiment: Tested for agonistic effect on peripheral vascular resistance (PR) against beta-2 adrenergic receptor in cat. Conditions: Felis catus; target entry is the homologue from another species. The class given is functional. Put shortly:
as §1

Sequence of Beta-1 adrenergic receptor (Homo sapiens) (P08588 whole entry, looked up, the tested form may be a part): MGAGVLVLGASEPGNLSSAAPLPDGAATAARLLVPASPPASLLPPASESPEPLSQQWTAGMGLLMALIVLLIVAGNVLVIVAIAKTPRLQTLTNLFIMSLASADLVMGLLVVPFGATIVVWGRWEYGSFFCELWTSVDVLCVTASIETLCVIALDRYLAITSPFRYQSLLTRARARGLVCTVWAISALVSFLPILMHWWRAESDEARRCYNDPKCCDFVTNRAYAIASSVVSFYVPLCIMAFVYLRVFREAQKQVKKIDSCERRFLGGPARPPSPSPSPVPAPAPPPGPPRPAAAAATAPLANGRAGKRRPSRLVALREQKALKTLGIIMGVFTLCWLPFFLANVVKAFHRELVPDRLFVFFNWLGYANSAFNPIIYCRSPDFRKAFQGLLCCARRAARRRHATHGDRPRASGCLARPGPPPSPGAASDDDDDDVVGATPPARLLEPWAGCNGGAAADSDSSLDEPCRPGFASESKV
Sequence of Beta-2 adrenergic receptor (Homo sapiens) (P07550 whole entry, looked up): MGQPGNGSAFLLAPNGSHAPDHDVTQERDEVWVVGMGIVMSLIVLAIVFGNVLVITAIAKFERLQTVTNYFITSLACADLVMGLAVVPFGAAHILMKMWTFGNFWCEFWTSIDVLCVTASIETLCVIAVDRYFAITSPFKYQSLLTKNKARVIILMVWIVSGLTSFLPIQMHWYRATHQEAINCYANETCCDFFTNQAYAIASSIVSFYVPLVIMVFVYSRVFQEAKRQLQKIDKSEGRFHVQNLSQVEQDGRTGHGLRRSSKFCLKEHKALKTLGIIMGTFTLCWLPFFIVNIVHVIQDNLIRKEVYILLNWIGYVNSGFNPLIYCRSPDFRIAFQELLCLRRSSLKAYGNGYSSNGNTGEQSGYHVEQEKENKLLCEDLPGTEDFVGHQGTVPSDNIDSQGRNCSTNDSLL

On to `CC(C)NC[C@H](O)COc1ccc(O)cc1` [PRENALTEROL], for which the KA in assay [1] is 0.025 µM/kg. The same compound registered an HR in assay [2] of 80%.
`CC(C)NCC(O)c1cc2ccc(O)cc2o1` (stereo not given) had a KA in assay [1] of 1.65 µM/kg. For the same compound, the KB in assay [3] turned out to be 4.8 µM/kg; in assay [4] it was 4.73 µM/kg. This compound yielded an HR in assay [2] of 27%.
For `CC(C)NCC(O)c1cc2cc(O)ccc2o1` (stereo not given), in assay [1], the KA is 0.21 µM/kg. The KB worked out at 0.34 µM/kg in assay [3] and 1.12 µM/kg in assay [5]. This compound registered an HR in assay [2] of 80%.
